Laboratory results from ChEMBL document CHEMBL3044653, “Synthesis and herbicidal activity of 2-(substituted phenoxyacetoxy)alkyl-5,5-dimethyl-1,3,2-dioxaphosphinan-2-one” (J Agric Food Chem, 2012).

Assays:
Amaranthus retroflexus [1] = assay: Post-emergence herbicidal activity against Amaranthus retroflexus assessed as inhibition at 150 g/hectare treated at two-leaf stage by green house assay; assay type: functional
Method in brief: (§1)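 Greenhouse postemergence spray of diluted formulation solutions onto broadleaf weeds at the two-leaf stage. Primary screen at 150 g ai/ha, with selected compounds retested at 75 and 37.5 g ai/ha. Abutilon was tested at 150 g ai/ha only. Read-out is percent herbicidal damage relative to an untreated control.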

Setaria viridis [2] = assay: Post-emergence herbicidal activity against Setaria viridis (green foxtail) assessed as inhibition at 150 g/hectare treated at one-leaf stage by green house assay; assay type: functional
Method in brief: (§2)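 Monocot weeds were sprayed postemergence in the greenhouse at the one-leaf stage with diluted formulation solutions. Primary dose was 150 g ai/ha, with follow-up doses of 75 and 37.5 g ai/ha for selected compounds. Activity is scored as percent herbicidal damage compared with an untreated control.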

Eclipta prostrata [3] = assay: Post-emergence herbicidal activity against Eclipta prostrata assessed as inhibition at 150 g/hectare treated at two-leaf stage by green house assay; assay type: functional; method in brief: as §1
Digitaria sanguinalis [4] = assay: Post-emergence herbicidal activity against Digitaria sanguinalis (hairy crabgrass) assessed as inhibition at 150 g/hectare treated at one-leaf stage by green house assay; assay type: functional; method in brief: as §2
Echinochloa crus-galli [5] = assay: Post-emergence herbicidal activity against Echinochloa crus-galli (barnyard grass) assessed as inhibition at 150 g/hectare treated at one-leaf stage by green house assay; assay type: functional; method in brief: as §2
Abutilon theophrasti = assay: Post-emergence herbicidal activity against Abutilon theophrasti (velvetleaf) assessed as inhibition at 150 g/hectare treated at two-leaf stage by green house assay; assay type: functional; method in brief: as §1
Brassica juncea [6] = assay: Post-emergence herbicidal activity against Brassica juncea assessed as inhibition at 150 g/hectare treated at two-leaf stage by green house assay; assay type: functional; method in brief: as §1
Setaria viridis [7] = assay: Post-emergence herbicidal activity against Setaria viridis (green foxtail) assessed as inhibition at 37.5 g/hectare treated at one-leaf stage by green house assay; assay type: functional; method in brief: as §2
Glycine max = assay: Toxicity in Glycine max (soybean) plant assessed as inhibition at 150 g/hectare; assay type: organism-based; details: in vivo
Method in brief: (§3)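 For crop selectivity, conventional crop varieties were planted in 12 cm diameter plots and given a postemergence treatment at 150 g ai/ha. Injury was scored as percent inhibition, with 0–10% classed as safe to the crop.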

Brassica juncea [8] = assay: Post-emergence herbicidal activity against Brassica juncea assessed as inhibition at 75 g/hectare treated at two-leaf stage by green house assay; assay type: functional; method in brief: as §1
Digitaria sanguinalis [9] = assay: Post-emergence herbicidal activity against Digitaria sanguinalis (hairy crabgrass) assessed as inhibition at 75 g/hectare treated at one-leaf stage by green house assay; assay type: functional; method in brief: as §2
Triticum aestivum = assay: Toxicity in Triticum aestivum (wheat) plant assessed as inhibition at 150 g/hectare; assay type: organism-based; details: in vivo; method in brief: as §3
Echinochloa crus-galli [10] = assay: Post-emergence herbicidal activity against Echinochloa crus-galli (barnyard grass) assessed as inhibition at 37.5 g/hectare treated at one-leaf stage by green house assay; assay type: functional; method in brief: as §2
Eclipta prostrata [11] = assay: Post-emergence herbicidal activity against Eclipta prostrata assessed as inhibition at 75 g/hectare treated at two-leaf stage by green house assay; assay type: functional; method in brief: as §1
Oryza sativa = assay: Toxicity in Oryza sativa (rice) plant assessed as inhibition at 150 g/hectare; assay type: organism-based; details: in vivo; method in brief: as §3
Zea mays = assay: Toxicity in Zea mays (maize) plant assessed as inhibition at 150 g/hectare; assay type: organism-based; details: in vivo; method in brief: as §3
Digitaria sanguinalis [12] = assay: Post-emergence herbicidal activity against Digitaria sanguinalis (hairy crabgrass) assessed as inhibition at 37.5 g/hectare treated at one-leaf stage by green house assay; assay type: functional; method in brief: as §2
Amaranthus retroflexus [13] = assay: Post-emergence herbicidal activity against Amaranthus retroflexus assessed as inhibition at 75 g/hectare treated at two-leaf stage by green house assay; assay type: functional; method in brief: as §1
Amaranthus retroflexus [14] = assay: Post-emergence herbicidal activity against Amaranthus retroflexus assessed as inhibition at 37.5 g/hectare treated at two-leaf stage by green house assay; assay type: functional; method in brief: as §1
Brassica napus = assay: Toxicity in Brassica napus (oilseed rape) assessed as inhibition at 150 g/hectare; assay type: functional; method in brief: as §3
Eclipta prostrata [15] = assay: Post-emergence herbicidal activity against Eclipta prostrata assessed as inhibition at 37.5 g/hectare treated at two-leaf stage by green house assay; assay type: functional; method in brief: as §1
Brassica juncea [16] = assay: Post-emergence herbicidal activity against Brassica juncea assessed as inhibition at 37.5 g/hectare treated at two-leaf stage by green house assay; assay type: functional; method in brief: as §1
Setaria viridis [17] = assay: Post-emergence herbicidal activity against Setaria viridis (green foxtail) assessed as inhibition at 75 g/hectare treated at one-leaf stage by green house assay; assay type: functional; method in brief: as §2
Echinochloa crus-galli [18] = assay: Post-emergence herbicidal activity against Echinochloa crus-galli (barnyard grass) assessed as inhibition at 75 g/hectare treated at one-leaf stage by green house assay; assay type: functional; method in brief: as §2
Gossypium hirsutum = assay: Toxicity in Gossypium hirsutum (cotton) plant assessed as inhibition at 150 g/hectare; assay type: organism-based; details: in vivo; method in brief: as §3

SMILES | inhibition at 150 g/ha (Amaranthus retroflexus [1]) [%] | inhibition at 150 g/ha (Setaria viridis [2]) [%] | inhibition at 150 g/ha (Eclipta prostrata [3]) [%] | inhibition at 150 g/ha (Digitaria sanguinalis [4]) [%] | inhibition at 150 g/ha (Echinochloa crus-galli [5]) [%] | inhibition at 150 g/ha (Abutilon theophrasti) [%] | inhibition at 150 g/ha (Brassica juncea [6]) [%] | also measured
Cc1cc(OCC(=O)OC(c2ccco2)P2(=O)OCC(C)(C)CO2)ccc1Cl (stereo not drawn) | 60 | 0 | 55 | 0 | 0 | 70 | 65 | 
CCCCC(OC(=O)COc1ccc(Cl)cc1Cl)P1(=O)OCC(C)(C)CO1 (stereo not drawn) | 85 | 0 | 75 | 0 | 0 | 90 | 100 | inhibition at 37.5 g/ha (Setaria viridis [7]): 0%; inhibition (INH) (Glycine max): 30%; inhibition at 75 g/ha (Brassica juncea [8]): 100%; inhibition at 75 g/ha (Digitaria sanguinalis [9]): 0%; inhibition (INH) (Triticum aestivum): 10%; inhibition at 37.5 g/ha (Echinochloa crus-galli [10]): 0%; inhibition at 75 g/ha (Eclipta prostrata [11]): 40%; inhibition (INH) (Oryza sativa): 30%; inhibition (INH) (Zea mays): 0%; inhibition at 37.5 g/ha (Digitaria sanguinalis [12]): 0%; inhibition at 75 g/ha (Amaranthus retroflexus [13]): 70%; inhibition at 37.5 g/ha (Amaranthus retroflexus [14]): 50%; inhibition at 150 g/ha (Brassica napus): 40%; inhibition at 37.5 g/ha (Eclipta prostrata [15]): 30%; inhibition at 37.5 g/ha (Brassica juncea [16]): 90%; inhibition at 75 g/ha (Setaria viridis [17]): 0%; inhibition at 75 g/ha (Echinochloa crus-galli [18]): 0%; inhibition (INH) (Gossypium hirsutum): 20%
CC1(C)COP(=O)(C(OC(=O)COc2ccc(Cl)cc2Cl)c2ccccc2)OC1 (stereo not drawn) | 90 | 0 | 80 | 0 | 0 | 98 | 100 | inhibition at 37.5 g/ha (Setaria viridis [7]): 0%; inhibition (INH) (Glycine max): 30%; inhibition at 75 g/ha (Brassica juncea [8]): 95%; inhibition at 75 g/ha (Digitaria sanguinalis [9]): 0%; inhibition (INH) (Triticum aestivum): 10%; inhibition at 37.5 g/ha (Echinochloa crus-galli [10]): 0%; inhibition at 75 g/ha (Eclipta prostrata [11]): 55%; inhibition (INH) (Oryza sativa): 10%; inhibition (INH) (Zea mays): 0%; inhibition at 37.5 g/ha (Digitaria sanguinalis [12]): 0%; inhibition at 75 g/ha (Amaranthus retroflexus [13]): 80%; inhibition at 37.5 g/ha (Amaranthus retroflexus [14]): 50%; inhibition at 150 g/ha (Brassica napus): 40%; inhibition at 37.5 g/ha (Eclipta prostrata [15]): 50%; inhibition at 37.5 g/ha (Brassica juncea [16]): 90%; inhibition at 75 g/ha (Setaria viridis [17]): 0%; inhibition at 75 g/ha (Echinochloa crus-galli [18]): 0%; inhibition (INH) (Gossypium hirsutum): 40%
CC1(C)COP(=O)(C(OC(=O)COc2ccccc2Cl)c2ccco2)OC1 (stereo not drawn) | 85 | 0 | 70 | 0 | 0 | 70 | 90 | 
CC(C)C(OC(=O)COc1ccc(Cl)cc1Cl)P1(=O)OCC(C)(C)CO1 (stereo not drawn) | 85 | 0 | 75 | 0 | 0 | 95 | 100 | inhibition at 37.5 g/ha (Setaria viridis [7]): 0%; inhibition (INH) (Glycine max): 30%; inhibition at 75 g/ha (Brassica juncea [8]): 100%; inhibition at 75 g/ha (Digitaria sanguinalis [9]): 0%; inhibition (INH) (Triticum aestivum): 10%; inhibition at 37.5 g/ha (Echinochloa crus-galli [10]): 0%; inhibition at 75 g/ha (Eclipta prostrata [11]): 35%; inhibition (INH) (Oryza sativa): 20%; inhibition (INH) (Zea mays): 0%; inhibition at 37.5 g/ha (Digitaria sanguinalis [12]): 0%; inhibition at 75 g/ha (Amaranthus retroflexus [13]): 80%; inhibition at 37.5 g/ha (Amaranthus retroflexus [14]): 30%; inhibition at 150 g/ha (Brassica napus): 50%; inhibition at 37.5 g/ha (Eclipta prostrata [15]): 30%; inhibition at 37.5 g/ha (Brassica juncea [16]): 90%; inhibition at 75 g/ha (Setaria viridis [17]): 0%; inhibition at 75 g/ha (Echinochloa crus-galli [18]): 0%; inhibition (INH) (Gossypium hirsutum): 20%
CC(OC(=O)COc1ccc(Cl)cc1)P1(=O)OCC(C)(C)CO1 (stereo not drawn) | 70 | 0 | 60 | 0 | 10 | 70 | 75 | 
CC(OC(=O)COc1ccccc1Cl)P1(=O)OCC(C)(C)CO1 (stereo not drawn) | 90 | 0 | 75 | 0 | 20 | 70 | 90 | 
CC1(C)COP(=O)(C(OC(=O)COc2ccc(Cl)cc2Cl)c2ccc(Cl)cc2Cl)OC1 (stereo not drawn) | 80 | 0 | 70 | 0 | 0 | 95 | 100 | inhibition at 37.5 g/ha (Setaria viridis [7]): 0%; inhibition (INH) (Glycine max): 30%; inhibition at 75 g/ha (Brassica juncea [8]): 55%; inhibition at 75 g/ha (Digitaria sanguinalis [9]): 0%; inhibition (INH) (Triticum aestivum): 0%; inhibition at 37.5 g/ha (Echinochloa crus-galli [10]): 0%; inhibition at 75 g/ha (Eclipta prostrata [11]): 34%; inhibition (INH) (Oryza sativa): 10%; inhibition (INH) (Zea mays): 10%; inhibition at 37.5 g/ha (Digitaria sanguinalis [12]): 0%; inhibition at 75 g/ha (Amaranthus retroflexus [13]): 20%; inhibition at 37.5 g/ha (Amaranthus retroflexus [14]): 20%; inhibition at 150 g/ha (Brassica napus): 40%; inhibition at 37.5 g/ha (Eclipta prostrata [15]): 30%; inhibition at 37.5 g/ha (Brassica juncea [16]): 50%; inhibition at 75 g/ha (Setaria viridis [17]): 0%; inhibition at 75 g/ha (Echinochloa crus-galli [18]): 0%; inhibition (INH) (Gossypium hirsutum): 20%
Cc1cc(Cl)ccc1OCC(=O)OC(c1ccco1)P1(=O)OCC(C)(C)CO1 (stereo not drawn) | 100 | 0 | 70 | 0 | 60 | 100 | 90 | 
COP(=O)(OC)C(C)OC(=O)COc1ccc(Cl)cc1Cl (stereo not drawn) [CLACYFOS] | 96 | 0 | 90 | 0 | 0 | 100 | 85 | inhibition at 37.5 g/ha (Setaria viridis [7]): 0%; inhibition at 75 g/ha (Brassica juncea [8]): 95%; inhibition at 75 g/ha (Digitaria sanguinalis [9]): 0%; inhibition at 37.5 g/ha (Echinochloa crus-galli [10]): 0%; inhibition at 75 g/ha (Eclipta prostrata [11]): 80%; inhibition at 37.5 g/ha (Digitaria sanguinalis [12]): 0%; inhibition at 75 g/ha (Amaranthus retroflexus [13]): 95%; inhibition at 37.5 g/ha (Amaranthus retroflexus [14]): 70%; inhibition at 37.5 g/ha (Eclipta prostrata [15]): 60%; inhibition at 37.5 g/ha (Brassica juncea [16]): 90%; inhibition at 75 g/ha (Setaria viridis [17]): 0%; inhibition at 75 g/ha (Echinochloa crus-galli [18]): 0%
Cc1cc(OCC(=O)OC(C)P2(=O)OCC(C)(C)CO2)ccc1Cl (stereo not drawn) | 60 | 0 | 60 | 0 | 0 | 70 | 70 | 
CC1(C)COP(=O)(C(OC(=O)COc2ccc(Cl)cc2)c2ccco2)OC1 (stereo not drawn) | 55 | 0 | 50 | 0 | 0 | 70 | 70 | 
COP(=O)(OC)C(C)OC(=O)COc1ccc(Cl)cc1C (stereo not drawn) | 10 | 0 | 30 | 0 | 0 | 82 | 20 | 
Cc1cc(Cl)ccc1OCC(=O)OC(c1ccccc1)P1(=O)OCC(C)(C)CO1 (stereo not drawn) | 100 | 0 | 75 | 0 | 40 | 100 | 90 | 
CC1(C)COP(=O)(C(OC(=O)COc2ccc(Cl)cc2)c2ccccc2)OC1 (stereo not drawn) | 60 | 0 | 50 | 0 | 0 | 65 | 70 | 
CC1(C)COP(=O)(C(OC(=O)COc2ccccc2Cl)c2ccccc2)OC1 (stereo not drawn) | 75 | 0 | 65 | 0 | 0 | 70 | 75 | 
Cc1cc(OCC(=O)OC(c2ccccc2)P2(=O)OCC(C)(C)CO2)ccc1Cl (stereo not drawn) | 65 | 0 | 60 | 0 | 0 | 65 | 65 | 
